Test results: ChEMBL document CHEMBL4715738, “In Vitro Antibacterial Activity of Curcumin-Polymyxin B Combinations against Multidrug-Resistant Bacteria Associated with Traumatic Wound Infections” (J Nat Prod, 2016)
In brackets after ≈: the same amount, converted by molar mass.

What was measured:
Pseudomonas aeruginosa [1] = assay: Antibacterial activity against Pseudomonas aeruginosa ATCC 27853 assessed as reduction in bacterial growth incubated for 24 hrs; type: functional
Escherichia coli [2] = assay: Antibacterial activity against Escherichia coli EC204 harboring NDM-1 assessed as reduction in bacterial growth incubated for 24 hrs; type: functional
Escherichia coli [3] = assay: Antibacterial activity against Escherichia coli EC2 harboring CTX-M-15 assessed as reduction in bacterial growth incubated for 24 hrs; type: functional
[4] = system: Stenotrophomonas maltophilia; assay: Antibacterial activity against Stenotrophomonas maltophilia NCTC 10258 assessed as reduction in bacterial growth incubated for 24 hrs; type: functional
Pseudomonas aeruginosa [5] = assay: Potentiation of polymyxin B-induced antibacterial activity against Pseudomonas aeruginosa ATCC 27853 assessed as fold reduction in polymyxin B MIC measured after 24 hrs in presence of polymyxin B by checkerboard assay; type: functional
Pseudomonas aeruginosa [6] = assay: Bactericidal activity against Pseudomonas aeruginosa ATCC 27853 assessed as bacterial cell death at 0.5 fold MIC measured after 4 to 6 hrs in presence of polymyxin B at MIC by time kill assay relative to control; type: functional; conditions: time 4-6 hrs
Method in brief: (§1)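 Time-kill in 10 mL Mueller-Hinton 2 broth, 37 °C with continuous agitation, 24 h. Inoculum was a 1/1000 dilution of a 16 h overnight culture, about 10^6 CFU/mL. Single agents at 1× MIC; combination at 1× MIC polymyxin B plus 0.5× MIC curcumin. Samples at 0, 2, 4, 6 and 24 h were serially diluted and plated on IsoSensitest agar for CFU/mL.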

Pseudomonas aeruginosa [7] = assay: Antibacterial activity against Pseudomonas aeruginosa PA30 harboring VIM-2 assessed as reduction in bacterial growth incubated for 24 hrs; type: functional
Acinetobacter baumannii [8] = assay: Antibacterial activity against Acinetobacter baumannii AB12 harboring OXA-23 assessed as reduction in bacterial growth incubated for 24 hrs; type: functional
Enterococcus faecium [9] = assay: Antibacterial activity against vancomycin-resistant Enterococcus faecium OEF65 assessed as reduction in bacterial growth incubated for 24 hrs; type: functional
Escherichia coli [10] = assay: Antibacterial activity against Escherichia coli EC2 harboring CTX-M-15 assessed as reduction in bacterial growth incubated for 24 hrs in presence of polymyxin B; type: functional
Staphylococcus aureus [11] = assay: Antibacterial activity against vancomycin-intermediate resistant Staphylococcus aureus Mu50 assessed as reduction in bacterial growth incubated for 24 hrs; type: functional
Acinetobacter baumannii [12] = assay: Antibacterial activity against Acinetobacter baumannii AB14 harboring OXA-23 clone 1 assessed as reduction in bacterial growth incubated for 24 hrs; type: functional
Escherichia coli [13] = assay: Antibacterial activity against Escherichia coli NCTC 12241 assessed as reduction in bacterial growth incubated for 24 hrs; type: functional
Pseudomonas aeruginosa [14] = assay: Antibacterial activity against Pseudomonas aeruginosa PA14 assessed as reduction in bacterial growth incubated for 24 hrs; type: functional
[15] = system: Stenotrophomonas maltophilia; assay: Potentiation of polymyxin B-induced antibacterial activity against Stenotrophomonas maltophilia SMS01 assessed as fold reduction in polymyxin B MIC measured after 24 hrs in presence of polymyxin B by checkerboard assay; type: functional
[16] = system: Stenotrophomonas maltophilia; assay: Antibacterial activity against Stenotrophomonas maltophilia SMB07 assessed as reduction in bacterial growth incubated for 24 hrs in presence of polymyxin B; type: functional
Enterococcus faecium [17] = assay: Antibacterial activity against vancomycin-resistant Enterococcus faecium OEF42 assessed as reduction in bacterial growth incubated for 24 hrs; type: functional
Streptococcus pyogenes [18] = assay: Antibacterial activity against Streptococcus pyogenes SPY1 assessed as reduction in bacterial growth incubated for 24 hrs; type: functional
[19] = system: Stenotrophomonas maltophilia; assay: Potentiation of polymyxin B-induced antibacterial activity against Stenotrophomonas maltophilia NCTC 10258 assessed as fold reduction in polymyxin B MIC measured after 24 hrs in presence of polymyxin B by checkerboard assay; type: functional
Streptococcus pyogenes [20] = assay: Antibacterial activity against Streptococcus pyogenes SPY2 assessed as reduction in bacterial growth incubated for 24 hrs; type: functional
Streptococcus pyogenes [21] = assay: Antibacterial activity against Streptococcus pyogenes SPY3 assessed as reduction in bacterial growth incubated for 24 hrs; type: functional
Enterococcus faecalis = assay: Antibacterial activity against Enterococcus faecalis ATCC 29212 assessed as reduction in bacterial growth incubated for 24 hrs; conditions: ATCC 29212, 24 h
Acinetobacter baumannii [22] = assay: Bactericidal activity against Acinetobacter baumannii NCTC 19606 assessed as log reduction in colony forming units at 0.5 fold MIC measured after 24 hrs in presence of polymyxin B at MIC by time kill assay; type: functional
Method in brief: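 Time-kill in Mueller-Hinton 2 broth. Inoculum was a 1/1000 dilution of a 16 h overnight culture, about 10^6 CFU/mL, 10 mL per tube. Arms were each agent alone at ×1 MIC, or the combination at ×1 MIC plus ×0.5 MIC partner. Incubated at 37 °C with continuous agitation for 24 h. Samples taken at 0, 2, 4, 6 and 24 h, serially diluted and plated on IsoSensitest agar for CFU counts.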

Acinetobacter baumannii [23] = assay: Antibacterial activity against Acinetobacter baumannii AB16 harboring OXA-23 clone 2 assessed as reduction in bacterial growth incubated for 24 hrs; type: functional
[24] = system: Stenotrophomonas maltophilia; assay: Bactericidal activity against Stenotrophomonas maltophilia NCTC 102586 assessed as bacterial cell death at 0.5 fold MIC measured after 4 to 6 hrs in presence of polymyxin B at MIC by time kill assay relative to control; type: functional; conditions: time 4-6 hrs; method in brief: as §1
Staphylococcus aureus [25] = assay: Antibacterial activity against methicillin-resistant Staphylococcus aureus NCTC 12493 assessed as reduction in bacterial growth incubated for 24 hrs; type: functional
Staphylococcus aureus [26] = assay: Antibacterial activity against Staphylococcus aureus ATCC 25923 assessed as reduction in bacterial growth incubated for 24 hrs; type: functional
[27] = system: Stenotrophomonas maltophilia; assay: Antibacterial activity against Stenotrophomonas maltophilia SMS01 assessed as reduction in bacterial growth incubated for 24 hrs; type: functional
Pseudomonas aeruginosa [28] = assay: Antibacterial activity against Pseudomonas aeruginosa PAO1 assessed as reduction in bacterial growth incubated for 24 hrs; type: functional
Acinetobacter baumannii [29] = assay: Potentiation of polymyxin B-induced antibacterial activity against Acinetobacter baumannii NCTC 19606 assessed as fold reduction in polymyxin B MIC measured after 24 hrs in presence of polymyxin B by checkerboard assay; type: functional
[30] = system: Stenotrophomonas maltophilia; assay: Antibacterial activity against Stenotrophomonas maltophilia SMB07 assessed as reduction in bacterial growth incubated for 24 hrs; type: functional
Acinetobacter baumannii [31] = assay: Antibacterial activity against Acinetobacter baumannii NCTC 19606 assessed as reduction in bacterial growth incubated for 24 hrs; type: functional
Staphylococcus aureus [32] = assay: Synergistic antibacterial activity against methicillin-resistant Staphylococcus aureus NCTC 12493 assessed as fractional inhibitory concentration index measured after 24 hrs in presence of curcumin by checkerboard assay; type: functional
Method in brief: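 FICI was derived from checkerboard MICs. Synergy was defined as FICI ≤ 0.5 and additive as FICI > 0.5−4.0. Where an MIC was not reached, the dilution above the maximum dose was used in the FICI calculation. Experiments were run in triplicate and reported as means.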

Acinetobacter baumannii [33] = assay: Antibacterial activity against Acinetobacter baumannii AB14 harboring OXA-23 clone 1 assessed as reduction in bacterial growth incubated for 24 hrs in presence of curcumin; type: functional
Streptococcus pyogenes [34] = assay: Antibacterial activity against Streptococcus pyogenes SPY3 assessed as reduction in bacterial growth incubated for 24 hrs in presence of curcumin; type: functional
Escherichia coli [35] = assay: Antibacterial activity against Escherichia coli NCTC 12241 assessed as reduction in bacterial growth incubated for 24 hrs in presence of curcumin; type: functional
Acinetobacter baumannii [36] = assay: Antibacterial activity against Acinetobacter baumannii NCTC 19606 assessed as reduction in bacterial growth incubated for 24 hrs in presence of curcumin; type: functional

SMILES | MIC (Pseudomonas aeruginosa [1]) | MIC (Escherichia coli [2]) | MIC (Escherichia coli [3]) | MIC [4] | MIC (Pseudomonas aeruginosa [7]) | MIC (Acinetobacter baumannii [8]) | MIC (Enterococcus faecium [9]) | MIC (Staphylococcus aureus [11]) | MIC (Acinetobacter baumannii [12]) | MIC (Escherichia coli [13]) | MIC (Pseudomonas aeruginosa [14]) | MIC (Enterococcus faecium [17]) | MIC (Streptococcus pyogenes [18]) | MIC (Streptococcus pyogenes [20]) | MIC (Streptococcus pyogenes [21]) | MIC (Enterococcus faecalis) | MIC (Acinetobacter baumannii [23]) | MIC (Staphylococcus aureus [25]) | MIC (Staphylococcus aureus [26]) | MIC [27] | further results
COc1cc(/C=C/C(=O)CC(=O)/C=C/c2ccc(O)c(OC)c2)ccc1O [CURCUMIN] | 1390 µM (≈ 512 µg/mL) | 2780 µM (≈ 1020 µg/mL) | 2780 µM (≈ 1020 µg/mL) | 2780 µM (≈ 1020 µg/mL) | 2780 µM (≈ 1020 µg/mL) | 2780 µM (≈ 1020 µg/mL) | 174 µM (≈ 64.1 µg/mL) | 2780 µM (≈ 1020 µg/mL) | 1390 µM (≈ 512 µg/mL) | 2780 µM (≈ 1020 µg/mL) | 1390 µM (≈ 512 µg/mL) | 350 µM (≈ 129 µg/mL) | 350 µM (≈ 129 µg/mL) | 174 µM (≈ 64.1 µg/mL) | 174 µM (≈ 64.1 µg/mL) | 350 µM (≈ 129 µg/mL) | 2780 µM (≈ 1020 µg/mL) | 2780 µM (≈ 1020 µg/mL) | 2780 µM (≈ 1020 µg/mL) | 2780 µM (≈ 1020 µg/mL) | fold change (FC) (Pseudomonas aeruginosa [5]): 3; Activity (Pseudomonas aeruginosa [6]): 100%; MIC (Escherichia coli [10]): 43 µM; fold change (FC) [15]: 3; MIC [16]: 22 µM; fold change (FC) [19]: 3; Activity (Acinetobacter baumannii [22]): >3 log10CFU/ml; Activity [24]: 100%; MIC (Pseudomonas aeruginosa [28]): 1390 µM (≈ 512 µg/mL); fold change (FC) (Acinetobacter baumannii [29]): 3; MIC [30]: 2780 µM (≈ 1020 µg/mL); MIC (Acinetobacter baumannii [31]): 2780 µM (≈ 1020 µg/mL)
CC[C@H](C)CCCCC(=O)N[C@@H](CCN)C(=O)N[C@H](C(=O)N[C@@H](CCN)C(=O)N[C@H]1CCNC(=O)[C@H]([C@@H](C)O)NC(=O)[C@H](CCN)NC(=O)[C@H](CCN)NC(=O)[C@H](CC(C)C)NC(=O)[C@@H](Cc2ccccc2)NC(=O)[C@H](CCN)NC1=O)[C@@H](C)O.O=S(=O)(O)O | 0.39 µM | 0.096 µM | 0.096 µM | 1.5 µM | 0.39 µM | 0.19 µM | 49 µM | 98 µM | 0.096 µM | 0.048 µM | 0.78 µM | 98 µM | 6.1 µM | 12.3 µM | 3.1 µM | 98 µM | 0.19 µM | 98 µM | 98 µM | 6.1 µM | fractional inhibitory concentration index (FICI) (Staphylococcus aureus [32]): 0.031; MIC (Acinetobacter baumannii [33]): 0.024 µM; MIC (Streptococcus pyogenes [34]): 0.79 µM; MIC (Escherichia coli [35]): 0.024 µM; MIC (Acinetobacter baumannii [36]): 0.012 µM; MIC (Pseudomonas aeruginosa [28]): 0.78 µM; MIC [30]: 1.5 µM; MIC (Acinetobacter baumannii [31]): 0.19 µM
